The compounds below were run on Candida albicans (assay: Compound was evaluated for inhibition of transport of trimethionine in Candida albicans WD 18-4).
Type: functional
Set-up: concentration or dose not given beside the values
Method in brief: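 Initial uptake rate of radiolabeled (Met)3 into C. albicans WD 18-4 cells grown 6-8 h at 37 °C with aeration. Washed cells (1.4 mg dry wt/mL) preincubated 10 min at 37 °C, mixed with reaction mix of 2% glucose, citrate-phosphate buffer pH 3.5 (0.012 M) and (Met)3 6.06 x 10^-5 M. Samples filtered at intervals, washed, scintillation counted. Competitor included at 10-fold molar excess over (Met)3.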

Row | SMILES | Inhibition [%]
1 | COC(=O)[C@H](CCSC)NC(=O)[C@H](CCSC)NC(=O)c1cc(O)nc(O)n1 | 0
2 | O=C(O)CNC(=O)CNC(=O)c1cc(O)nc(O)n1 | 0
3 | CC(C)C[C@H](NC(=O)c1nc(O)nc(O)c1F)C(=O)O | 0
4 | CC(C)CC(NC(=O)C(CC(C)C)NC(=O)c1cc(O)nc(O)n1)C(=O)O (stereo not given) | 67
5 | CC(C)C[C@H](NC(=O)[C@H](CC(C)C)NC(=O)c1nc(O)nc(O)c1F)C(=O)O | 40

Source: ChEMBL document CHEMBL1121495, “Anticandidal activity of pyrimidine-peptide conjugates” (J Med Chem, 1980)
